Screening data from PubChem BioAssay.
ABHD5-PLIN5 inh: ABHD5-PLIN5 protein interaction inhibition. Q00G26+Q8WTS1. Split G. princeps luciferase complementation, luminescence, 4 h. inhibition, % at 4 µM. hit rate 0.78% among 360,000. AID 602281;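 active = inhibition above the mean inhibition across every tested compound plus 3 SD, cut at about 22% in these data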;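 note: 0% = DMSO only wells and the 100% control is not disclosed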
Target sequence (Q00G26 whole entry, looked up): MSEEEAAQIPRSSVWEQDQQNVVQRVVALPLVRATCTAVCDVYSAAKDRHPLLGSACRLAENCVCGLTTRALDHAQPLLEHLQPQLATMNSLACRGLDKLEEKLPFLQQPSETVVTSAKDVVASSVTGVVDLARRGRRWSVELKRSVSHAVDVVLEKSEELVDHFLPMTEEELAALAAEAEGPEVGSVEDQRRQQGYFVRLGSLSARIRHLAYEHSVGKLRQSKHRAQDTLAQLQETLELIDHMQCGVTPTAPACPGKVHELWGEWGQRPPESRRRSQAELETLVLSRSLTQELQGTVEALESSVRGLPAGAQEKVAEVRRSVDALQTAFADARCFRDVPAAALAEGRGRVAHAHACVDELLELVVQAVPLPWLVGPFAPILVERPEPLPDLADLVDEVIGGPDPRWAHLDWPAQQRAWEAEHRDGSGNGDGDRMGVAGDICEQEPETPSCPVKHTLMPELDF
Target sequence (Q8WTS1 whole entry, looked up): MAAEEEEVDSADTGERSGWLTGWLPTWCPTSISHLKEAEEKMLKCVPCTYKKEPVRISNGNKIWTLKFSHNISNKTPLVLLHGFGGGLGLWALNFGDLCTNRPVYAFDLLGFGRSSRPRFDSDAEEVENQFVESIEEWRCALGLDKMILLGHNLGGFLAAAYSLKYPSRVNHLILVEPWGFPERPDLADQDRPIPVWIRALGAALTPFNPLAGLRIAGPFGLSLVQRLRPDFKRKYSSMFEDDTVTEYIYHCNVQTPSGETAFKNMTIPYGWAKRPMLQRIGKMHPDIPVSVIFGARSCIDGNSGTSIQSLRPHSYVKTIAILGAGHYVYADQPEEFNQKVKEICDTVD
rCAG RNA binder: r(CAG) repeat RNA binding. inhibition, % at 3 µM. TO-PRO-1 dye displacement fluorescence. hit rate 1.3% among 370,000;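 active = inhibition above the plate cutoff, the mean of all test compounds on that plate plus 3 SD, cut at about 35% in these data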;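 note: 0% = DMSO alone and 100% = 100 µM mitoxantrone as full dye displacement; higher means more dye released from RNA so lower well fluorescence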
core dimer inh: HCV core protein dimerization inhibition | TR-FRET GST/Flag-core106 dimerization, 1536-well | hit rate 0.33% among 300,000 | inhibition, % at 5 µM;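 active = inhibition above the mean of all tested compounds plus 3 SD, set per screening campaign, cut at about 45% in these data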
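Test system: GST/Flag-tagged HCV core106 proteins; Medium: KF-containing HEPES buffer, pH 7.45, DTT, CHAPS, BSA; Times: compound-protein-antibody incubation 4 h at 22.5 °C; Detection: TR-FRET 671 and 617 nm emission; Benchmarks: wells lacking GST-core106 and wells with excess unlabelled core106.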
NadD inh: NadD (S. aureus) enzyme inhibition; purified NadD enzyme, colorimetric absorbance read-out; inhibition, % at 20 µM; hit rate 0.78% among 360,000; AID 602399; in the data active = inhibition above about 26%
rCAG binder conf: r(CAG) RNA repeat binding, confirmation; shares compounds with rCAG RNA binder; TO-PRO-1 dye displacement fluorescence; inhibition, % at 3 µM; hit rate 70% among 4,300;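 active = inhibition above a per-plate cutoff, the mean inhibition of sample wells plus 3 SD, cut at about 35% in these data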;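 note: loss of TO-PRO-1 fluorescence as compound displaces dye from 1x1 AA loop RNA; 0% = DMSO only wells and 100% = 100 µM mitoxantrone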
dCAG dye counter: counter-screen for rCAG RNA binders: DNA CAG dye complex inhibitors; shares compounds with rCAG RNA binder; d(CAG) DNA oligo TO-PRO-1 dye displacement, fluorescence; inhibition, % at 3 µM; hit rate 94% among 4,300; AID 652068;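 active = inhibition above its plate's cutoff, the mean test-well inhibition plus 3 SD, cut at about 4.8% in these data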;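 note: 0% = DNA dye mix with DMSO and 100% = 100 µM mitoxantrone; hits displace the dye from DNA and so lower well fluorescence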
dCAG dye DR: disrupts DNA CAG TO-PRO-1 complex in dose response | shares compounds with rCAG RNA binder | DNA CAG/GTC duplex TO-PRO-1 dye displacement fluorescence | IC50, µM | hit rate 20% among 250 | AID 686960; in the data active = IC50 below about 10 µM
* hit, by the source's call; i = inactive; . = no result shown. Compounds with a hit are over-represented: about 2.6% of the library has one in this group of screens.

SMILES	ABHD5-PLIN5 inh	rCAG RNA binder	core dimer inh	NadD inh	rCAG binder conf	dCAG dye counter	others
CCn1c(=O)c(C(=O)Nc2ccccc2F)c(O)c2ccccc21	1	3	10	-7	.	.
Cc1cc(OCC(=O)OC(C)C(=O)NC2CC2)c(C(C)C)cc1Cl (configuration not stated)	-1	0	.	-1	.	.
CS(=O)(=O)c1ccc2nc(NC(=O)Nc3cccc(Cl)c3)sc2c1	3	71*	2	7	63*	47*
Cc1cc([N+](=O)[O-])cc(/C=N/n2c(C)nc3ccccc3c2=O)c1O	-2	2	7	4	.	.
O=C(CSc1nc2cc(C(=O)O)ccc2c(=O)n1-c1ccc(F)cc1)Nc1ccc(F)c(F)c1F	-2	39*	11	1	15	3
O=C(N/N=C/c1ccc(O)c([N+](=O)[O-])c1)C1CC1(c1ccccc1)c1ccccc1 (configuration not stated)	4	50*	11	18	50*	19*
O=C(N/N=C/c1ccc(F)cc1)c1cc(-c2ccccn2)nc2ccccc12	-7	3	.	1	.	.
O=C1NC(=S)S/C1=C\c1cccc([N+](=O)[O-])c1	-4	6	.	2	.	.
CCOC(=O)c1c(N)sc(N)c1C(=O)OCC	-6	9	-21	6	.	.
C[C@@H]1CNC(=O)c2c(C(=O)N(C)Cc3ccccc3)ncn21	.	0	.	.	.	.
COc1ccc(S(=O)(=O)Nc2ccccc2C(=O)Nc2nc(-c3ccc(F)cc3)cs2)cc1OC	3	87*	23	2	89*	71*
COC(=O)CCCC1=CC2=CC(=O)C(C)(O)C(=O)C2=CO1 (configuration not stated)	.	.	24	.	.	.
CC(=O)c1cc(-c2cccc(C#N)c2)c(=O)n2c1CCC2	.	4	.	.	.	.
Cc1ccc(S(=O)(=O)N2C[C@H]3[C@H]4C(=O)N(c5ccccc5)C(=O)[C@H]4C[C@H](OC(=O)NC4CC4)[C@@]3(O)C2)cc1	-9	4	.	3	.	.
O=S1(=O)CC(N2CCN(CC3CC3)CC2)CN1Cc1ccc(F)cc1 (configuration not stated)	0	0	.	-6	.	.
CCc1ccc(S(=O)(=O)Nc2ccc(-c3nc4cccnc4s3)cc2)s1	-10	57*	2	2	58*	22*
OC(c1ccccc1)(c1ccccc1)C1CCN(CCCOc2ccc(-c3ccncc3)cc2)CC1	.	4	.	.	.	.
O=C1Nc2ccc(Br)cc2C12NNc1ccccc1O2 (configuration not stated)	5	61*	-21	-1	58*	48*
COCCN=c1scc(-c2ccco2)n1/N=C/c1ccc(O)c(O)c1O	2	48*	54*	39*	60*	30*
Cc1onc(-c2c(F)cccc2Cl)c1C(=O)Nc1cc(S(=O)(=O)N2CCCCC2)ccc1O	-3	52*	.	8	36*	12*
COC(=O)c1c(-c2ccc(C)cc2)csc1NC(=O)C1CC=CCC1C(=O)O (configuration not stated)	-6	38*	2	-1	38*	8.5*
C=C(C)c1cccc(C(C)(C)NC(=O)N2CCN(C(=O)OCC)CC2)c1	-1	-1	.	3	.	.
Cc1noc(NS(=O)(=O)c2ccc(NC(=O)c3oc4ccc(Cl)cc4c3C)cc2)c1C	0	88*	14	10	85*	48*
Cc1ccc(C(=O)O)cc1NC(=O)CSc1nnc(-c2ccccc2F)n1C1CCCCC1	-4	26	.	6	.	.
COc1ccccc1OCC(=O)Nc1ccc(C(=O)Nc2ccccc2C(=O)O)cc1	6	58*	.	-1	65*	23*
SMILES	ABHD5-PLIN5 inh	rCAG RNA binder	core dimer inh	NadD inh	rCAG binder conf	dCAG dye counter	others
COC(=O)C[C@H]1CC[C@H]2[C@H](COc3ccc(NC(=O)c4cccs4)cc3C(=O)N2C)O1	.	0	.	.	.	.
O=C(C[C@H]1C=C[C@H](NC(=O)c2ccccn2)[C@@H](CO)O1)NCc1cc(F)cc(F)c1	0	0	.	.	.	.
O=C(CN1C(=O)/C(=C2\SC(=S)N(CCS(=O)(=O)O)C2=O)c2ccccc21)Nc1cccc(Br)c1	-19	88*	-13	51*	89*	65*
O=[N+]([O-])c1cccc(S(=O)(=O)Nc2nc3ccccc3nc2Nc2cccc(S(=O)(=O)N3CCCCC3)c2)c1	4	52*	.	23	95*	86*
O=S(=O)(N=C(NS(=O)(=O)c1ccc(Cl)cc1)c1ccccc1)c1ccc(Cl)cc1	3	55*	.	1	50*	13*
O=C(NC(C(=O)N/N=C/c1ccccc1)c1n[nH]c(=O)c2ccccc12)c1ccccc1 (configuration not stated)	1	2	6	5	.	.
Cc1ccccc1NC(=O)C[C@H]1CC[C@H]2[C@@H](COc3ccc(NC(=O)Nc4ccccc4)cc3C(=O)N2C)O1	.	7	.	.	.	.
CCOc1ccc([C@@H]2CC=C(C(=O)O)[C@H](c3ccc(Cl)cc3)N2S(=O)(=O)c2ccc(C)cc2)cc1	0	59*	23	6	74*	37*
COc1cc(/C=C2/S/C(=N/S(=O)(=O)Cc3ccccc3)NC2=O)c([N+](=O)[O-])cc1OC	-2	73*	-6	1	67*	29*
C/C=C\C=C/C(=O)Nc1cccc(C2=NOC3(C2)C[C@@H](C(N)=O)N(C(=O)c2ccccc2)C3)c1 (some centres not stated)	.	.	21	.	.	.
O=C(Nc1ccccc1C(=O)O)c1cc(S(=O)(=O)N2CCOCC2)c(Br)s1	12	47*	-4	-4	67*	36*
COC(=O)[C@H](C(C)C)N1Cc2nnn(Cc3ccc(C)cc3)c2-c2cc(F)ccc2S1(=O)=O	.	0	.	.	.	.
CCOC(=O)c1c(N)sc(=S)c2c1CCC2	-4	36*	45	8	54*	23*	dCAG dye DR=>30
COc1ccc(OC)c(-c2csc(NC(=O)Cc3ccc(F)cc3)n2)c1	-6	0	-7	-4	.	.
COc1ccccc1-c1nnc(SC/C(O)=C(\C#N)c2nc3ccccc3[nH]2)n1C1CCCCC1	-2	21	24	22	.	.
Cc1ccc(CNC(=O)C2CC(c3ccccc3C(F)(F)F)=NO2)o1 (configuration not stated)	3	38*	-3	3	5	3
COc1cc(/C=C2/C(=N)N3C(c4ccccc4)=CSC3=NC2=O)ccc1OCC(=O)O	0	28	10	4	.	.
COc1ccc([C@@H]2CC=C(C(=O)O)[C@H](c3ccc(Br)cc3)N2S(=O)(=O)c2ccccc2C)cc1	0	77*	.	4	75*	40*
COC(=O)[C@]12CCCCC=C1N(CCC1=CCCCC1)C(=O)[C@H](CC(=O)N1CCC(c3ccccc3)CC1)C2	-7	7	.	1	.	.
